ChEMBL document CHEMBL1154150, “Synthesis and anticonvulsant activity of some new bishydrazones derived from 3,4-dipropyloxythiophene” (Eur J Med Chem, 2009)
Calls of active or inactive are those of the source.

Experiments:
Mus musculus [1] = assay: Anticonvulsant activity in CF1 mouse assessed as protection against subcutaneous metrazole-induced seizures at 300 mg/kg, ip after 4 hrs; type: functional, organism-based; parameters: dose 300 mg/kg
Mus musculus [2] = assay: Anticonvulsant activity in CF1 mouse assessed as protection against maximal electroshock-induced seizures at 100 mg/kg, ip after 4 hrs; type: functional, organism-based; parameters: dose 100 mg/kg
Summary of the method: (§1)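 Male CF-1 albino mice (18–25 g), dosed i.p. at 30, 100 or 300 mg/kg in 0.5% methyl cellulose/water or PEG 200 (0.01 ml/g); tested at intervals after dosing; protection = abolition of hind limb tonic extensor component of MES seizure; scored as protected/tested.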

Mus musculus [3] = assay: Neurotoxicity in CF1 mouse at 300 mg/kg, ip after 4 hrs by rotarod test; type: toxicity, organism-based; parameters: dose 300 mg/kg, route intraperitoneal; settings: in vivo
Summary of the method: (§2)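 Rotorod neurotoxicity in male CF-1 mice (18–25 g) after i.p. compound in 0.5% methyl cellulose/water or PEG 200 at 30, 100 or 300 mg/kg; reported as number showing toxicity/number tested.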

Mus musculus [4] = assay: Neurotoxicity in CF1 mouse at 100 mg/kg, ip after 0.5 hrs by rotarod test; type: toxicity, organism-based; parameters: dose 100 mg/kg, route intraperitoneal; settings: in vivo; summary of the method: as §2
Mus musculus [5] = assay: Anticonvulsant activity in CF1 mouse assessed as protection against 6 Hz electric shock-induced seizures at 100 mg/kg, ip after 2 hrs; type: functional, organism-based; parameters: dose 100 mg/kg
Summary of the method: (§3)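 Male CF-1 albino mice (18–25 g), compound suspended in 0.5% methyl cellulose/water or PEG 200, given i.p.; four mice per time point (0.25, 0.5, 1.0, 2.0, 4 h) challenged via corneal electrodes at 6 Hz, 32 mA for 3 s, current eliciting psychomotor seizure in 97% of animals; reported as protected/tested.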

Mus musculus [6] = assay: Neurotoxicity in CF1 mouse at 30 mg/kg, ip after 4 hrs by rotarod test; type: toxicity, organism-based; parameters: dose 30 mg/kg, route intraperitoneal; settings: in vivo; summary of the method: as §2
Mus musculus [7] = assay: Anticonvulsant activity in CF1 mouse assessed as protection against subcutaneous metrazole-induced seizures at 100 mg/kg, ip after 4 hrs; type: functional, organism-based; parameters: dose 100 mg/kg
Mus musculus [8] = assay: Anticonvulsant activity in CF1 mouse assessed as protection against maximal electroshock-induced seizures at 300 mg/kg, ip after 4 hrs; type: functional, organism-based; parameters: dose 300 mg/kg; summary of the method: as §1
Mus musculus [9] = assay: Anticonvulsant activity in CF1 mouse assessed as protection against maximal electroshock-induced seizures at 100 mg/kg, ip after 0.5 hrs; type: functional, organism-based; parameters: dose 100 mg/kg; summary of the method: as §1
Mus musculus [10] = assay: Anticonvulsant activity in CF1 mouse assessed as protection against subcutaneous metrazole-induced seizures at 30 mg/kg, ip after 4 hrs; type: functional, organism-based; parameters: dose 30 mg/kg
Mus musculus [11] = assay: Anticonvulsant activity in CF1 mouse assessed as protection against subcutaneous metrazole-induced seizures at 300 mg/kg, ip after 0.5 hrs; type: functional, organism-based; parameters: dose 300 mg/kg
Mus musculus [12] = assay: Anticonvulsant activity in CF1 mouse assessed as protection against maximal electroshock-induced seizures at 30 mg/kg, ip after 0.5 hrs; type: functional, organism-based; parameters: dose 30 mg/kg; summary of the method: as §1
Mus musculus [13] = assay: Anticonvulsant activity in CF1 mouse assessed as protection against subcutaneous metrazole-induced seizures at 30 mg/kg, ip after 0.5 hrs; type: functional, organism-based; parameters: dose 30 mg/kg
Mus musculus [14] = assay: Anticonvulsant activity in CF1 mouse assessed as protection against maximal electroshock-induced seizures at 300 mg/kg, ip after 0.5 hrs; type: functional, organism-based; parameters: dose 300 mg/kg; summary of the method: as §1
Mus musculus [15] = assay: Anticonvulsant activity in CF1 mouse assessed as protection against 6 Hz electric shock-induced seizures at 100 mg/kg, ip after 4 hrs; type: functional, organism-based; parameters: dose 100 mg/kg; summary of the method: as §3
Mus musculus [16] = assay: Anticonvulsant activity in CF1 mouse assessed as protection against maximal electroshock-induced seizures at 30 mg/kg, ip after 4 hrs; type: functional, organism-based; parameters: dose 30 mg/kg; summary of the method: as §1
Mus musculus [17] = assay: Neurotoxicity in CF1 mouse at 100 mg/kg, ip after 4 hrs by rotarod test; type: toxicity, organism-based; parameters: dose 100 mg/kg, route intraperitoneal; settings: in vivo; summary of the method: as §2
Mus musculus [18] = assay: Neurotoxicity in CF1 mouse at 30 mg/kg, ip after 0.5 hrs by rotarod test; type: toxicity, organism-based; parameters: dose 30 mg/kg, route intraperitoneal; settings: in vivo; summary of the method: as §2
Mus musculus [19] = assay: Neurotoxicity in CF1 mouse at 300 mg/kg, ip after 0.5 hrs by rotarod test; type: toxicity, organism-based; parameters: dose 300 mg/kg, route intraperitoneal; settings: in vivo; summary of the method: as §2
Mus musculus [20] = assay: Anticonvulsant activity in CF1 mouse assessed as protection against 6 Hz electric shock-induced seizures at 100 mg/kg, ip after 0.25 hrs; type: functional, organism-based; parameters: dose 100 mg/kg; summary of the method: as §3
Mus musculus [21] = assay: Anticonvulsant activity in CF1 mouse assessed as protection against subcutaneous metrazole-induced seizures at 100 mg/kg, ip after 0.5 hrs; type: functional, organism-based; parameters: dose 100 mg/kg
Mus musculus [22] = assay: Anticonvulsant activity in CF1 mouse assessed as protection against 6 Hz electric shock-induced seizures at 100 mg/kg, ip after 0.5 hrs; type: functional, organism-based; parameters: dose 100 mg/kg; summary of the method: as §3
Mus musculus [23] = assay: Anticonvulsant activity in CF1 mouse assessed as protection against 6 Hz electric shock-induced seizures at 100 mg/kg, ip after 1 hr; type: functional, organism-based; parameters: dose 100 mg/kg; summary of the method: as §3

Measured: Activity

CCCOc1c(C(=O)N/N=C\c2c[nH]c3ccccc23)sc(C(=O)N/N=C/c2c[nH]c3ccccc23)c1OCCC
Toxic: Mus musculus [4] | Mus musculus [19]
Non-toxic: Mus musculus [3] | Mus musculus [6] | Mus musculus [17] | Mus musculus [18]
not listed: Mus musculus [21] | Mus musculus [22] | Mus musculus [23]
inactive: all other assays above

CCCOc1c(C(=O)N/N=C\c2ccccc2)sc(C(=O)N/N=C/c2ccccc2)c1OCCC
Non-toxic: Mus musculus [3] | Mus musculus [4] | Mus musculus [6] | Mus musculus [17] | Mus musculus [18] | Mus musculus [19]
not listed: Mus musculus [1] | Mus musculus [22] | Mus musculus [23]
inactive: all other assays above

CCCOc1c(C(=O)N/N=C\c2cc(OC)c(OC)c(OC)c2)sc(C(=O)N/N=C/c2cc(OC)c(OC)c(OC)c2)c1OCCC
Non-toxic: Mus musculus [3] | Mus musculus [4] | Mus musculus [6] | Mus musculus [17] | Mus musculus [18] | Mus musculus [19]
not listed: Mus musculus [5] | Mus musculus [21] | Mus musculus [23]
inactive: all other assays above

CCCOc1c(C(=O)NN=C2CCCCCC2)sc(C(=O)NN=C2CCCCCC2)c1OCCC
Non-toxic: Mus musculus [3] | Mus musculus [4] | Mus musculus [6] | Mus musculus [17] | Mus musculus [18] | Mus musculus [19]
not listed: Mus musculus [8] | Mus musculus [22]
inactive: all other assays above

CCCOc1c(C(=O)N/N=C(\C)c2cccs2)sc(C(=O)N/N=C(\C)c2cccs2)c1OCCC
Non-toxic: Mus musculus [3] | Mus musculus [4] | Mus musculus [6] | Mus musculus [17] | Mus musculus [18] | Mus musculus [19]
not listed: Mus musculus [1] | Mus musculus [5] | Mus musculus [8] | Mus musculus [15] | Mus musculus [22] | Mus musculus [23]
inactive: all other assays above

CCCOc1c(C(=O)N/N=C/c2ccc(-c3ccccc3)cc2)sc(C(=O)N/N=C/c2ccc(-c3ccccc3)cc2)c1OCCC
Toxic: Mus musculus [4] | Mus musculus [19]
Non-toxic: Mus musculus [3] | Mus musculus [6] | Mus musculus [17] | Mus musculus [18]
not listed: Mus musculus [5] | Mus musculus [15] | Mus musculus [20] | Mus musculus [22] | Mus musculus [23]
inactive: all other assays above

CCCOc1c(C(=O)N/N=C\c2ccc3c(c2)Cc2ccccc2-3)sc(C(=O)N/N=C/c2ccc3c(c2)Cc2ccccc2-3)c1OCCC
Non-toxic: Mus musculus [6] | Mus musculus [17] | Mus musculus [18]
Toxic: Mus musculus [3] | Mus musculus [19]
not listed: Mus musculus [4] | Mus musculus [5] | Mus musculus [21] | Mus musculus [22] | Mus musculus [23]
inactive: all other assays above

CCCOc1c(C(=O)N/N=C/c2ccc3c(c2)c2ccccc2n3CC)sc(C(=O)N/N=C/c2ccc3c(c2)c2ccccc2n3CC)c1OCCC
Non-toxic: Mus musculus [3] | Mus musculus [6] | Mus musculus [17] | Mus musculus [18]
Toxic: Mus musculus [4] | Mus musculus [19]
not listed: Mus musculus [5] | Mus musculus [15] | Mus musculus [20] | Mus musculus [22] | Mus musculus [23]
inactive: all other assays above

CCCOc1c(C(=O)NN=C(C)C)sc(C(=O)NN=C(C)C)c1OCCC
Non-toxic: Mus musculus [3] | Mus musculus [4] | Mus musculus [6] | Mus musculus [17] | Mus musculus [18]
Toxic: Mus musculus [19]
not listed: Mus musculus [5] | Mus musculus [15] | Mus musculus [20] | Mus musculus [22] | Mus musculus [23]
inactive: all other assays above

CCCOc1c(C(=O)N/N=C(\C)c2ccccn2)sc(C(=O)N/N=C(\C)c2ccccn2)c1OCCC
Non-toxic: Mus musculus [3] | Mus musculus [4] | Mus musculus [6] | Mus musculus [17] | Mus musculus [18] | Mus musculus [19]
not listed: Mus musculus [5] | Mus musculus [15] | Mus musculus [20] | Mus musculus [22] | Mus musculus [23]
inactive: all other assays above

CCCOc1c(C(=O)NN=C2CC(C)Sc3sccc32)sc(C(=O)NN=C2CC(C)Sc3sccc32)c1OCCC (stereo unspecified)
Toxic: Mus musculus [4] | Mus musculus [18] | Mus musculus [19]
Non-toxic: Mus musculus [3] | Mus musculus [6] | Mus musculus [17]
not listed: Mus musculus [5] | Mus musculus [15] | Mus musculus [20] | Mus musculus [22] | Mus musculus [23]
inactive: all other assays above
